Experimental data from ChEMBL document CHEMBL3297663, “Synthesis and evaluation of (E)-2-(acrylamido)cyclohex-1-enecarboxylic acid derivatives as HCA1, HCA2, and HCA3 receptor agonists” (Bioorg Med Chem, 2014).
Calls of active or inactive are those of the source. The calls are words filed in the database; no cut-off is given here.

Experiments:
Assay type in all cases: functional, cell-based
[1] = target: Hydroxycarboxylic acid receptor 1 (Homo sapiens) (UniProt Q9BXC0); experiment: Agonist activity at human HCA1 receptor expressed in Flp-In-293 cells assessed as inhibition of forskolin-induced cAMP accumulation at 50 uM after 30 mins
Method in brief: (§1)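 Flp-In-293 cells stably transfected with HCA receptor plasmids were plated at 10,000 cells/well. They were stimulated with forskolin plus compound for 30 min in PBS with 2% BSA and 0.5 mM IBMX. Inhibition of cAMP accumulation at a single compound concentration is expressed as % of the forskolin-stimulated level (set to 100%). Values are mean ± SD of at least three experiments, each in duplicate.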

[2] = target: Hydroxycarboxylic acid receptor 3 (Homo sapiens) (UniProt P49019); experiment: Agonist activity at human HCA3 receptor expressed in Flp-In-293 cells assessed as inhibition of forskolin-induced cAMP accumulation at 50 uM after 30 mins; method in brief: as §1
[3] = target: T1, Hydroxycarboxylic acid receptor 2 (Homo sapiens, UniProt Q8TDS4); experiment: Agonist activity at human HCA2 receptor expressed in Flp-In-293 cells assessed as inhibition of forskolin-induced cAMP accumulation at 50 uM after 30 mins; method in brief: as §1
[4] = target: T1, Hydroxycarboxylic acid receptor 2; experiment: Agonist activity at human HCA2 receptor expressed in Flp-In-293 cells assessed as inhibition of forskolin-induced cAMP accumulation after 30 mins
Method in brief: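 EC50 values come from an intracellular cAMP assay in Flp-In-293 cells stably expressing the receptor (10,000 cells/well). Cells were co-incubated 30 min with forskolin and compound in PBS, 2% BSA and 0.5 mM IBMX. Values are mean ± SD of at least three experiments, each in duplicate.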

[5] = target: Hydroxycarboxylic acid receptor 1 (Homo sapiens) (UniProt Q9BXC0); experiment: Agonist activity at human HCA1 receptor expressed in Flp-In-293 cells assessed as inhibition of forskolin-induced cAMP accumulation up to 50 uM after 30 mins
Method in brief: (§2)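 Stable HCA-expressing Flp-In-293 cells (10,000/well) were treated with compound plus forskolin for 30 min in PBS containing 2% BSA and 0.5 mM IBMX. The value is the maximal % inhibition of forskolin-stimulated cAMP, with the forskolin-only level taken as 100%. Data are mean ± SD from at least three experiments, each in duplicate.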

[6] = target: Hydroxycarboxylic acid receptor 3 (Homo sapiens) (UniProt P49019); experiment: Agonist activity at human HCA3 receptor expressed in Flp-In-293 cells assessed as inhibition of forskolin-induced cAMP accumulation up to 50 uM after 30 mins; method in brief: as §2
[7] = target: T1, Hydroxycarboxylic acid receptor 2; experiment: Agonist activity at human HCA2 receptor expressed in Flp-In-293 cells assessed as inhibition of forskolin-induced cAMP accumulation up to 50 uM after 30 mins; method in brief: as §2

Hydroxycarboxylic acid receptor 3 (Homo sapiens), sequence (P49019 whole entry): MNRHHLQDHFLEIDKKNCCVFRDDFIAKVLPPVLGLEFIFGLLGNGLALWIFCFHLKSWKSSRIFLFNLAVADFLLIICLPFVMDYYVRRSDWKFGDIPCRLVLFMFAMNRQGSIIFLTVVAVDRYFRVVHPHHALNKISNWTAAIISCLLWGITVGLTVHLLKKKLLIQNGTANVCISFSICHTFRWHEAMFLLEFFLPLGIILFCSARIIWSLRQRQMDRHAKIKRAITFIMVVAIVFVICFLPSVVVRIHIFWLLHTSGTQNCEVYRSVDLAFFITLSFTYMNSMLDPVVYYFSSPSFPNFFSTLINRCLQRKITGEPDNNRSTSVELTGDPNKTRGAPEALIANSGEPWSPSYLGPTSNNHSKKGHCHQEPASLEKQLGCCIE
Hydroxycarboxylic acid receptor 1 (Homo sapiens), sequence (Q9BXC0 whole entry): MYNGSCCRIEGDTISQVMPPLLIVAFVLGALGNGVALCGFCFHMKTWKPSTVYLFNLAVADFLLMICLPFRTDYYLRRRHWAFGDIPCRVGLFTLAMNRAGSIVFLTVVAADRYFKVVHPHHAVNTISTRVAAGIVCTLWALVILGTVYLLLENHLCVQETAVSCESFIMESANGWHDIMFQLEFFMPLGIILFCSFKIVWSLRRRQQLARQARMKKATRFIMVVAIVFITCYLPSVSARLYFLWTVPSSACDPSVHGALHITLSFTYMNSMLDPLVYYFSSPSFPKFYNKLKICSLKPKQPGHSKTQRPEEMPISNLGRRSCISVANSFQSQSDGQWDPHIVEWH
T1 sequence (Q8TDS4 whole entry): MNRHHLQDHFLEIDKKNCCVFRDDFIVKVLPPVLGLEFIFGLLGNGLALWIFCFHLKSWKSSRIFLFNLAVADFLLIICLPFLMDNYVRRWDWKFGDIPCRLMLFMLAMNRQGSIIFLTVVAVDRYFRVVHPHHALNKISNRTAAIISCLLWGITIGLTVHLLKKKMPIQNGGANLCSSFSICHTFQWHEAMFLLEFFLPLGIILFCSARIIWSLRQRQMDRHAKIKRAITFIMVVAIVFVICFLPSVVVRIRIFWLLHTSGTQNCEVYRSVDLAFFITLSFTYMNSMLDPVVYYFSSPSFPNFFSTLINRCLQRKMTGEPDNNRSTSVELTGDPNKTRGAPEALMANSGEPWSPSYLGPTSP

| inhibition [1] [%] | inhibition [2] [%] | inhibition [3] [%] | EC50 [4] [µM] | Emax [4] [%] | inhibition [5] | inhibition [6] | inhibition [7] | Structure (SMILES) |
| --- | --- | --- | --- | --- | --- | --- | --- | --- |
| – | – | 27 | – | – | inactive | inactive | – | O=C(/C=C/c1ccc2cccc(O)c2n1)NC1=C(C(=O)O)CCCC1 |
| – | – | – | 0.9 | 98 | inactive | inactive | – | O=C(C#Cc1ccc2cc(O)ccc2c1)NC1=C(C(=O)O)CCCC1 |
| – | – | – | – | – | inactive | inactive | inactive | Cc1ccc2cc(/C=C/C(=O)NC3=C(C(=O)O)CCCC3)ccc2n1 |
| 26 | – | – | 1.9 | 97 | – | inactive | – | O=C(CCc1ccc2cc(O)ccc2c1)NC1=C(C(=O)O)CCCC1 |
| 23 | 54 | – | 36.4 | 82 | – | – | – | Cc1ccc2cc(CCC(=O)NC3=C(C(=O)O)CCCC3)ccc2n1 |
| – | – | 34 | – | – | inactive | inactive | – | O=C(O)C1=C(NC(=O)[C@H]2C[C@H]2c2ccc3ccccc3c2)CCCC1 (racemic) |
| – | – | – | 1.4 | 96 | inactive | inactive | – | O=C(/C=C/c1ccc2cc(O)ccc2c1)NC1=C(C(=O)O)CCCC1 |
| – | – | – | 4.1 | 99 | inactive | inactive | – | O=C(/C=C/c1ccc2ccccc2n1)NC1=C(C(=O)O)CCCC1 |
| 14 | – | – | 4.5 | 94 | – | inactive | – | O=C(/C=C/c1ccc2ccccc2c1)NC1=C(C(=O)O)CCCC1 |
| 40 | 55 | – | 12.5 | 96 | – | – | – | O=C(O)C1=C(NC(=O)[C@@H]2C[C@H]2c2ccc3ccccc3c2)CCCC1 (racemic) |
| 26 | – | – | – | – | – | inactive | inactive | COc1ccc2cc(/C=C/C(=O)NC3=C(C(=O)O)CCCC3)ccc2c1 |
| 41 | 66 | – | 8.3 | 97 | – | – | – | O=C(CCc1ccc2ccccc2c1)NC1=C(C(=O)O)CCCC1 |

Further lines, the compound ahead of its results:

| Structure (SMILES) | inhibition [1] [%] | inhibition [2] [%] | inhibition [3] [%] | EC50 [4] [µM] | Emax [4] [%] | inhibition [5] | inhibition [6] | inhibition [7] |
| --- | --- | --- | --- | --- | --- | --- | --- | --- |
| COc1ccc(/C=C/C(=O)NC2=C(C(=O)O)CCCC2)cc1OC | 31 | 58 | 51 | – | – | – | – | – |
| O=C(/C=C/c1ccc2c(c1)OCO2)NC1=C(C(=O)O)CCCC1 | – | 26 | – | 5.8 | 83 | inactive | – | – |
| O=C(/C=C/c1cc2c(cc1Cl)OCO2)NC1=C(C(=O)O)CCCC1 | 34 | 59 | 17 | – | – | – | – | – |
| COc1ccc(/C=C/C(=O)NC2=C(C(=O)O)CCCC2)c(Cl)c1OC | 36 | 48 | – | 26.3 | 95 | – | – | – |
| O=C(/C=C/c1cc2c(cc1Br)OCO2)NC1=C(C(=O)O)CCCC1 | – | 54 | 24 | – | – | inactive | – | – |
| COc1cc(/C=C/C(=O)NC2=C(C(=O)O)CCCC2)cc(Br)c1OC | – | 46 | 23 | – | – | inactive | – | – |
| O=C(/C=C/c1ccc2ncccc2c1)NC1=C(C(=O)O)CCCC1 | 24 | 39 | 68 | – | – | – | – | – |
| O=C(CCc1ccc2ncccc2c1)NC1=C(C(=O)O)CCCC1 | 26 | 60 | 70 | – | – | – | – | – |
| O=C(CCc1ccc2c(c1)OCO2)NC1=C(C(=O)O)CCCC1 | 28 | 62 | – | 51.6 | 85 | – | – | – |
| COc1ccc2nc(Cl)c(CCC(=O)NC3=C(C(=O)O)CCCC3)cc2c1 | 24 | 53 | – | 4.1 | 91 | – | – | – |
| COc1ccc2nc(Cl)c(/C=C/C(=O)NC3=C(C(=O)O)CCCC3)cc2c1 | 21 | – | – | 6.3 | 86 | – | inactive | – |
| O=C(CCc1cccc2cccnc12)NC1=C(C(=O)O)CCCC1 | – | 55 | 60 | – | – | inactive | – | – |
| O=C(/C=C/C#Cc1ccccc1)NC1=C(C(=O)O)CCCC1 | – | 56 | – | 3.6 | 90 | inactive | – | – |
| O=C(/C=C/c1ccc2c(c1)OCCO2)NC1=C(C(=O)O)CCCC1 | – | 66 | – | 6.8 | 93 | inactive | – | – |
| O=C(/C=C/c1cc2ccccc2nc1Cl)NC1=C(C(=O)O)CCCC1 | 37 | 52 | – | 27.4 | 79 | – | – | – |
| COc1nc2ccccc2cc1/C=C/C(=O)NC1=C(C(=O)O)CCCC1 | 27 | 58 | 59 | – | – | – | – | – |
| O=C(/C=C/c1cccc2cccnc12)NC1=C(C(=O)O)CCCC1 | – | 54 | – | – | – | inactive | – | inactive |
| COc1cc2nc(/C=C/C(=O)NC3=C(C(=O)O)CCCC3)ccc2c(OC)c1OC | 38 | 61 | 53 | – | – | – | – | – |
| O=C(/C=C/c1ccnc2ccccc12)NC1=C(C(=O)O)CCCC1 | – | – | – | – | – | inactive | inactive | inactive |
